Laboratory results: the EternaBench riboswitch data

System: MS2 coat protein
Assay: apparent Kd, MS2 coat protein; higher = weaker binding; RNA-MaP array; FMN 200 µM where present
Outline: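 Each design was made on Illumina sequencing-chip clusters by stalled E. coli RNA polymerase and titrated with SNAP-549-labelled MS2 coat protein from 0.7 or 1.5 nM, doubling to 3 µM, in the absence and then the presence of constant ligand. The buffer was 100 mM Tris-HCl pH 7.5, 80 mM KCl, 4 mM MgCl2, BSA, DTT, yeast tRNA and Tween-20. The apparent Kd is the median of filtered per-cluster fits of binding curves, with green signal normalised to red-channel RNA signal and control-cluster median Fmax.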

[1] = designed as: ON switch for flavin mononucleotide, no ligand
[2] = ligand present: flavin mononucleotide, designed as: ON switch for flavin mononucleotide
[3] = designed as: OFF switch for flavin mononucleotide, no ligand
[4] = ligand present: flavin mononucleotide, designed as: OFF switch for flavin mononucleotide

Row | Sequence | apparent Kd [1] | apparent Kd [2] | apparent Kd [3] | apparent Kd [4]
1 | AAAACCUCAUGAGGAUAUCCAACAUGAGGAUCACCCAUGUUAGUCUCAGUACCAGGUACUAGAGAGGAGAAGGCAUGCCAGGGC | 78.6 nM | 27.5 nM |  | 
2 | GGAUGACAAAGUCAUCCAAUACGAACAUGAGGAUCACCCAUGUAGGAUAUGCAUCUCAAAGAGAUGCAGAAGGACAUGUGCCUU |  |  | 36.9 nM | 272 nM
3 | UACUCAUGUGAGAAGGGACGUAUCUCCAUGAGGGUAGGGCUAUUAGAGAAGUCAGGAUAUCACAUGAGGAUCACCCAUGUGACG |  |  | 6.92 nM | 7.02 nM
4 | AAUAUAAGAGCUGGUAACUCAAGAACAUGAGGAUCACCCAUGUAGGAUAUCAGCACGAUAAGUGCUGAGAAGGACAUCCAGCUC |  |  | 15.3 nM | 19 nM
5 | UGGUACUAGGGAGGAUAUGGGAAGAUACAUGAGGAUCACCCAUGUUUAAGAAUGCCGAGAGGCAACUAGAAGGCCCUAGUACCG | 475 nM | 21.9 nM |  | 
6 | ACUAAAGAAGGAUAUACUAACGAACCUCAAACAUAGAUAAGACAUGAGGAUCACCCAUGUAGAAGGUCUAGACU |  |  | 44.2 nM | 37.4 nM
7 | GUGGUCAGACAUGAGGAUCACCCAUGUGGAAUAAAUAACAGACAGGAUAUUAAAUAUAGGAUAUAUAAGAAGGGUCGAUUGGUG | 91.1 nM | 91.6 nM |  | 
8 | GGAUGUCAAAGACAUCCAAUACGAACAUGAGGAUCACCCAUGUAGGAUAUGCUACUCAAAGAGUAGCAGAAGGACAUGUGUCUU |  |  | 30.6 nM | 164 nM
9 | GUAGCAUAUGAUUUACAUGAGGAUCACCCAUGUAUCUUGGGUAAGGAUAUUGAUGUUAUGUUAAUCAAGAAGGUACUAUGCUAC | 50.5 nM | 8.66 nM |  | 
10 | UAAUAAAACGAUCGGCGAUCCAUACAUGAGGAUCACCCAUGUAGAAGGCACUCUACAAAGUAGAGUGAGGAUAUACGAGAUCGA |  |  | 7.85 nM | 105 nM
11 | GCUUGUGAAGGAUAUACUGGCGGCAUGCGCUCGACACGCGCACAUGAGGAUCACCCAUGUAGAAGGUCAAACGU |  |  | 17.2 nM | 17.7 nM
12 | AAGAGUAGAGGAUAUACAUGAGGAUCACCCAUGUAAUCCGGAUAAGGAAGCAUGUCGUGUAGAAGGCUGCAUGA |  |  | 15.2 nM | 12.4 nM
13 | GCCGGGUCAGGAUAUGGGCCCGGGCCCGAAAGGGCCCGGGCCCAGAAGGGACAUGAGGAUCACCCAUGUCCGGC |  |  | 19.5 nM | 16.5 nM
14 | GCCUCGCUGUGAGGAUAUUACGCCUACCGGCAAAAUGCGGUUUCAGGUCCGUAAGAAGGCACAUGAGGAUCACCCAUGUAAGAA |  |  | 26.7 nM | 213 nM
15 | ACAAGAUCAGGAUAUACAUGAGGAUCACCCAUGUGUAUCAAAAGGGAACUUUCUUAAUGUAGAAGGGAUCUUGU |  |  | 14.7 nM | 22.3 nM
16 | UGUCGGAGCAGAGGAUAUUACAUGAGGAUCACCCAUGUAUGAACCAAUAGCUGGAAACAGCAAUGUAAGAAGGCUGCUCCGACA |  |  | 37.5 nM | 531 nM
17 | GCGUGGAUAGCAGGAUAUAUGUUUCCUACAUGAGGAUCACCCAUGUAGGUGAUCAGCCGAGAAAAGUAGAAGGGCUAUCCAUGC | 16 nM | 13.4 nM |  | 
18 | UUGGAGAUAGGAUAUACGAGGAGAGUAGAGGGAAGGUGAUGACAUGAGGAUCACCCAUGUAGAAGGAUCAGGAG |  |  | 155 nM | 100 nM
19 | CAAUCUGCAGGAUAUACAUGAGGAUCACCCAUGUAAGGACAAUAAAUAAGAAGAAGAAGUAGAAGGGCAGACAA |  |  | 30.1 nM | 31.8 nM
20 | AGGCGUAAGACAGGAUAUAGGCAGCGGGCUGGAAACGAAUACAAAGACAUGAGGAUCACCCAUGUCUAGAAGGGUCGUGGCGGG |  |  | 9.05 nM | 9.88 nM
21 | UUGCCUCAGAACAUGAGGAUCACCCAUGUGCUGCGGGCAACGUAGGAUAUGAUGGUACGCUACCAUCAGAAGGAUGAUGGUACC | 5.51 nM | 4.99 nM |  | 
22 | AAUAUGAGCUGGUUUAAAACUCAAACAUGAGGAUCACCCAUGUAGGAUAUCAGCACGAUAAGUGCUGAGAAGGACAUCCAGCUC |  |  | 15 nM | 18.9 nM
23 | GGGUACAUCGGAGGAUAUCAUGUAAAUACAUGAGGAUCACCCAUGUCGAUGGAGACAUCGGAGAGUGAGAAGGCCGAUGUACCG | 257 nM | 13.3 nM |  | 
24 | GGGUGGCGUAGAGGAUAUAUGGUACAUGAGGAUCACCCAUGUACAUAUGAUGUUCAUGUUUAUGUAUAGAAGGCUACGUCGCUA | 10.1 nM | 9.76 nM |  | 
25 | ACUAUACGAGGAUAUACUGACGGGCCUCGGGCGUCCCUGCGACAUGAGGAUCACCCAUGUAGAAGGCGUAUACU |  |  | 39.2 nM | 92.8 nM
26 | GCGUAUAUAAGAUUUAUUUAACAGUCAGAAGGUGAUAAUACGACAUGAGGAUCACCCAUGUAAUUCAAGGAUAUGAUCUUACGC | 133 nM | 65.7 nM |  | 
27 | UAAAAGACUAGCAACUAUCUCCACAUGAGGAUCACCCAUGUCUAGGAUAUGAGCAGCAAAGCUGCUUAGAAGGAGACGCUAGUC |  |  | 6.67 nM | 6.88 nM
28 | CGCAAGUAUACAUGAGGAUCACCCAUGUUUGAUAGGGUUUUCAGAAGGUACAAUUAGAGAUAGAGUAAGGAUAUGAAAUUUGCG | 125 nM | 24.7 nM |  | 

Row | Sequence | apparent Kd [1] | apparent Kd [2] | apparent Kd [3] | apparent Kd [4]
29 | UAUAUAUAGUAAGGAUAUGUAAUUAUUUUGUAAACAGAAGGUACUGACAUGAGGAUCACCCAUGUUUUAGUGUGGGCAUGUAGA |  |  | 117 nM | 182 nM
30 | UUCAGCUUGACAGGAUAUACAUGACUGCGAAAGCAGUCUAUCUUAAUAACAUGAGGAUCACCCAUGUAGAAGGGUCGAGCUGAA |  |  | 16.2 nM | 26.5 nM
31 | GCACUGGAUGUAGGAUAUCAGGACGAUAAGUCCUGAGAAGGACAUGAGGAUCACCCAUGUACUCAAAACCAGUGCUAUAAUAUA |  |  | 15.6 nM | 23.8 nM
32 | GGUGCGUAUGUGAGGAUAUGCUGGUCCUUGGAUCAGCAGAAGGCACAUGAGGAUCACCCAUGUGGUGUCGUACU |  |  | 282 nM | 26.1 nM
33 | CUGGAAUACAGACAUGAGGAUCACCCAUGUUUAAGGGAAGCACAGGAUAUGUCGACGCACCAUAGACAGAAGGGUGACUUGCUU | 49.4 nM | 24.8 nM |  | 
34 | CUGUUACGUGUAGGAUAUGCAUAUUCCCAUUAUGCAGAAGGACAUGAGGAUCACCCAUGUAUGUUAUUAUCAUGUGUUACAUGC |  |  | 34.6 nM | 153 nM
35 | AAUUAACACCAGAAGGACAUGAGGAUCACCCAUGUAGGAUAUGGGAGUGGGUCCGUUGGAGUUGGCCCGUCUCUGCGGGCUCGA | 79.1 nM | 8.95 nM |  | 
36 | CCACGUCCCAUUAACAUGAGGAUCACCCAUGUCAAAAGACAUGAGGAUAUGGUACCUAAUUGGUACCAGAAGGCAUGGACGUGG | 691 nM | 114 nM |  | 
37 | UUAAAUCAUGUAGGAUAUGCAUGGCGAAGCUACGCAGAAGGACAUGAGGAUCACCCAUGUUAUAGCGUCCGAUAAAGGAUGCAA |  |  | 85.1 nM | 225 nM
38 | UUUAAACAUGAGGAUCACCCAUGUCGUUCAAAUCAAGGAUAUCAAGCGUAUGCGCACGCUUGAGAAGGUGAAGCUC | 47.2 nM | 135 nM |  | 
39 | CAAUUUAGCGAGAAGGAGCGCCCGUAGGUACAUGAGGAUCACCCAUGUCCUUUGUGCUCUACGCGCUAGGAUAUCGAUAAACAG |  |  | 20.9 nM | 116 nM
40 | GACAAACAUGAGGAUCACCCAUGUUCAGACGAACAAGGAUAUGUGUGGAAACCAUACUAUACAGAAGGUGUCUGUC | 48.6 nM | 31.1 nM |  | 
41 | AGUAAACAUGAGGAUCACCCAUGUGGUGGCCCAUGAGGAUAUCCAUGCGCAAUACGCAUAGGAGAAGGCAUAGCCA | 62 nM | 123 nM |  | 
42 | ACCUGACAUGAGGAUCACCCAUGUGAGGAUAUGUACAUCAGGAAAAAAAAACUGAUGUACAGAAGGCACUUGGG |  |  | 25.4 nM | 37.1 nM
43 | UUUUUCUGCUGAGGAUAUUGCUCGUGCGUACAUGAGGAUCACCCAUGUGUCUUGAUCCUCUUCUGCAAGAAGGCAGCUCUCUCU |  |  | 403 nM | 155 nM
44 | UUCCUCAUAACAUGAGGAUCACCCAUGUAUUAUUUGAUAACUGAGGAUAUACUUUUAAUGUUUAUGUAGAAGGCAGAUACAGUU |  |  | 89.4 nM | 138 nM
45 | UGUUGUUUAGGAUAUACAUGAGGAUCACCCAUGUGACAAAAAUAUUUUACAAAACCAUGUAGAAGGAAAUGGCA |  |  | 22.3 nM | 48.2 nM
46 | AACAAAGACACAGGAUAUCCACAAAUACAUGAGGAUCACCCAUGUUCGAAAGGAGAAGGGUGGCACCGGUACAAUCUGGUUAUC | 275 nM | 89.3 nM |  | 
47 | CUUCGUUGUAAGGAUAUCCAGACUCUUCCUGUCGGAGAAGGUACAACAUGAGGAUCACCCAUGUUGCUACAUGG |  |  | 25 nM | 38.7 nM
48 | CCCUCAACAUGAGGAUCACCCAUGUAGGAUAUCGCUAUUGUAAUCAUGAAACAUGAUUACAAUAGCGAGAAGGACAUAUGUCCC |  |  | 13.8 nM | 15.3 nM
49 | GUGCCUUGGAAGAAGGCCGUAUGCAAAGCAUACGGAGGAUAUUCAUACCGGAAACGGACAUGAGGAUCACCCAUGUGGCACAAA | 13 nM | 6.24 nM |  | 
50 | AGUGUCAUCGAGAAGGCCUCAACAUGAGGAUCACCCAUGUUGCCAAAAGGGAGGAUAUCGAUGAUACAGCUACGUUUCGUAGCA | 4.15 nM | 4.34 nM |  | 
51 | UUUUUACAUGAGGAUCACCCAUGUCAGGAUAUCAUUAUAUUUUAUUAUUUUAUUUAUAUGAGAAGGGACUAUUA |  |  | 87.7 nM | 60.1 nM
52 | CUAAAUCAUGUAGGAUAUCGAUUGCGUCGCGAUCGAGAAGGACAUGAGGAUCACCCAUGUCAGAACGUCUGCGUUCAGACGUUG |  |  | 48.5 nM | 361 nM
53 | GAAUAAUUGAUCCAUUUUUAAAACAUGAGGAUCACCCAUGUGCAGGAUAUCGAUAGUUUUAGAUUCGAGAAGGGCAAGAACUGU |  |  | 88.2 nM | 149 nM
54 | CUUCGUAUAGAGGAUAUAGGUUACUACGGUAUCCUAGAAGGCUGUACAUGAGGAUCACCCAUGUACUUCAGAUC |  |  | 12.9 nM | 16.1 nM
55 | GGCCUGCAGCUAGGAUAUGGGCGAUCACAUGAGGAUCACCCAUGUCAACAUCAAAACAAGAUUAACCAGAAGGAGCCGCGAGUU | 26.5 nM | 211 nM |  | 
